Reference: ChEMBL document CHEMBL1122384, “Synthesis and evaluation of 24-(isopropyl[75Se]seleno)chol-5-en-3 beta-ol” (J Med Chem, 1983)

Columns and labels:
Type in all cases: functional
[1] = Adrenal/Tissue ratio calculated from percent dose per gram of tissue determined after 1 day intravenous administration from blood
Summary of the method: (§1)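 Female Fischer 344 rats (160–180 g), fed ad libitum. Steroid dissolved in EtOH, formulated in Tween 80–EtOH–saline, 5–10 μCi in 1 mL given into a lateral tail vein under light Et₂O anesthesia. Organs removed 1 day post-injection, rinsed, blotted, weighed and gamma counted, 3 rats per time point. Ratios taken from adrenal vs tissue % dose/g.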

[2] = Adrenal/Tissue ratio calculated from percent dose per gram of tissue determined after 1 day intravenous administration from kidney; summary of the method: as §1
[3] = Adrenal/Tissue ratio calculated from percent dose per gram of tissue determined after 1 day intravenous administration from ovaries; summary of the method: as §1
[4] = Adrenal/Tissue ratio calculated from percent dose per gram of tissue determined after 1 day intravenous administration from liver; summary of the method: as §1

Question: What does the source list for `CC(C)CCCC(C)C1CCC2C3CC(CI)C4=C(CCC(O)C4)C3CCC12C` (centres undefined)?
Answer: Ratio [1]: 92.1; Ratio [2]: 107.8; Ratio [3]: 3; Ratio [4]: 52.2
